Tested on: HEK-293T
Assay: Multiplex assay against HEK293T
Type: toxicity, cell-based
Conditions: human
Summary of the method: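 Values for tubulin, mitochondrial-mass and membrane-permeability phenotypes are per cents of cells with healthy nuclei. These cells were identified by CellPathfinder machine-learning gating of live cells that had been stained at seeding with Hoechst33342, BioTracker Green Microtubule Cytoskeleton Dye, MitoTracker Red and Annexin V Alexa Fluor 680 and imaged on a CQ1 microscope at 37°C and 5% CO2 after compound addition. The gating first set Hoechst high-intensity objects apart from normal cells, then split normal cells into healthy, pyknosed or fragmented nuclei, and pyknosed cells into mitotic or apoptotic.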

[1] = 12 h, 1 µM, compound concentration 1 uM, replicate 1
[2] = 12 h, 1 µM, compound concentration 1 uM, replicate 2
[3] = 12 h, 10 µM, compound concentration 10 uM, replicate 1
[4] = 12 h, 10 µM, compound concentration 10 uM, replicate 2
[5] = 24 h, 1 µM, compound concentration 1 uM, replicate 1
[6] = 24 h, 1 µM, compound concentration 1 uM, replicate 2
[7] = 24 h, 10 µM, compound concentration 10 uM, replicate 1
[8] = 24 h, 10 µM, compound concentration 10 uM, replicate 2
[9] = 48 h, 1 µM, compound concentration 1 uM, replicate 1
[10] = 48 h, 1 µM, compound concentration 1 uM, replicate 2
[11] = 48 h, 10 µM, compound concentration 10 uM, replicate 1
[12] = 48 h, 10 µM, compound concentration 10 uM, replicate 2

Question: Which “Population Apoptotic (%)” value [1] does the source give for `O=C(CCCc1ccccc1)Nc1nc2ccccc2c(=O)s1` here?
Answer: 30%

Question: What about the “Population Fragmented Nuclei (%)” value [1] of the same compound?
Answer: 4%

Question: What about the “Population Healthy Nuclei (%)” value [1] of the same compound?
Answer: 83%

Question: And the “Population Hoechst High Intensity Objects (%)” value [1]?
Answer: 6%

Question: What about the “Population Membrane Permeable-Phenotype (%)” value [1] of the same compound?
Answer: 0%

Question: And the “Population Mitochondria Different-Phenotype (%)” value [1]?
Answer: 37%

Question: And the “Population Mitotic Cells (%)” value [1]?
Answer: 70%

Question: And the “Population Normal (%)” value [1]?
Answer: 93%

Question: And the “Population Pyknosed Nuclei (%)” value [1]?
Answer: 11%

Question: And the “Population Tubulin-Different-Phenotype (%)” value [1]?
Answer: 32%

Question: And the “Total Cell Count” value [1]?
Answer: 372

Question: And the “Population Apoptotic (%)” value [2]?
Answer: 43%

Question: What about the “Population Fragmented Nuclei (%)” value [2] of the same compound?
Answer: 7%

Question: What about the “Population Healthy Nuclei (%)” value [2] of the same compound?
Answer: 74%

Question: And the “Population Hoechst High Intensity Objects (%)” value [2]?
Answer: 13%

Question: And the “Population Mitochondria Different-Phenotype (%)” value [2]?
Answer: 63%

Question: And the “Population Mitotic Cells (%)” value [2]?
Answer: 56%

Question: And the “Population Normal (%)” value [2]?
Answer: 86%

Question: What about the “Population Pyknosed Nuclei (%)” value [2] of the same compound?
Answer: 17%

Question: And the “Population Tubulin-Different-Phenotype (%)” value [2]?
Answer: 36%

Question: What about the “Total Cell Count” value [2] of the same compound?
Answer: 267

Question: And the “Population Apoptotic (%)” value [3]?
Answer: 30%

Question: What about the “Population Fragmented Nuclei (%)” value [3] of the same compound?
Answer: 10%

Question: What about the “Population Healthy Nuclei (%)” value [3] of the same compound?
Answer: 80%

Question: And the “Population Hoechst High Intensity Objects (%)” value [3]?
Answer: 9%

Question: What about the “Population Membrane Permeable-Phenotype (%)” value [3] of the same compound?
Answer: 0%

Question: What about the “Population Mitochondria Different-Phenotype (%)” value [3] of the same compound?
Answer: 47%

Question: What about the “Population Mitotic Cells (%)” value [3] of the same compound?
Answer: 69%

Question: What about the “Population Normal (%)” value [3] of the same compound?
Answer: 90%

Question: And the “Population Pyknosed Nuclei (%)” value [3]?
Answer: 9%

Question: What about the “Population Tubulin-Different-Phenotype (%)” value [3] of the same compound?
Answer: 27%

Question: What about the “Total Cell Count” value [3] of the same compound?
Answer: 555

Question: What about the “Population Apoptotic (%)” value [4] of the same compound?
Answer: 44%

Question: What about the “Population Fragmented Nuclei (%)” value [4] of the same compound?
Answer: 7%

Question: And the “Population Healthy Nuclei (%)” value [4]?
Answer: 74%

Question: What about the “Population Hoechst High Intensity Objects (%)” value [4] of the same compound?
Answer: 27%

Question: And the “Population Mitochondria Different-Phenotype (%)” value [4]?
Answer: 68%

Question: What about the “Population Mitotic Cells (%)” value [4] of the same compound?
Answer: 55%

Question: And the “Population Normal (%)” value [4]?
Answer: 72%

Question: What about the “Population Pyknosed Nuclei (%)” value [4] of the same compound?
Answer: 17%

Question: What about the “Population Tubulin-Different-Phenotype (%)” value [4] of the same compound?
Answer: 26%

Question: And the “Total Cell Count” value [4]?
Answer: 371

Question: What about the “Population Apoptotic (%)” value [5] of the same compound?
Answer: 20%

Question: What about the “Population Fragmented Nuclei (%)” value [5] of the same compound?
Answer: 8%

Question: What about the “Population Healthy Nuclei (%)” value [5] of the same compound?
Answer: 81%

Question: And the “Population Hoechst High Intensity Objects (%)” value [5]?
Answer: 5%

Question: What about the “Population Membrane Permeable-Phenotype (%)” value [5] of the same compound?
Answer: 1%

Question: What about the “Population Mitochondria Different-Phenotype (%)” value [5] of the same compound?
Answer: 21%

Question: What about the “Population Mitotic Cells (%)” value [5] of the same compound?
Answer: 79%

Question: What about the “Population Normal (%)” value [5] of the same compound?
Answer: 94%

Question: And the “Population Pyknosed Nuclei (%)” value [5]?
Answer: 10%

Question: What about the “Population Tubulin-Different-Phenotype (%)” value [5] of the same compound?
Answer: 15%

Question: What about the “Total Cell Count” value [5] of the same compound?
Answer: 538

Question: And the “Population Apoptotic (%)” value [6]?
Answer: 45%

Question: What about the “Population Fragmented Nuclei (%)” value [6] of the same compound?
Answer: 9%

Question: And the “Population Healthy Nuclei (%)” value [6]?
Answer: 78%

Question: What about the “Population Hoechst High Intensity Objects (%)” value [6] of the same compound?
Answer: 8%

Question: And the “Population Membrane Permeable-Phenotype (%)” value [6]?
Answer: 0%

Question: And the “Population Mitochondria Different-Phenotype (%)” value [6]?
Answer: 38%

Question: What about the “Population Mitotic Cells (%)” value [6] of the same compound?
Answer: 54%

Question: What about the “Population Normal (%)” value [6] of the same compound?
Answer: 91%

Question: What about the “Population Pyknosed Nuclei (%)” value [6] of the same compound?
Answer: 12%

Question: What about the “Population Tubulin-Different-Phenotype (%)” value [6] of the same compound?
Answer: 13%

Question: And the “Total Cell Count” value [6]?
Answer: 370

Question: And the “Population Apoptotic (%)” value [7]?
Answer: 33%

Question: And the “Population Fragmented Nuclei (%)” value [7]?
Answer: 10%

Question: And the “Population Healthy Nuclei (%)” value [7]?
Answer: 80%

Question: And the “Population Hoechst High Intensity Objects (%)” value [7]?
Answer: 6%

Question: What about the “Population Membrane Permeable-Phenotype (%)” value [7] of the same compound?
Answer: 0%

Question: What about the “Population Mitochondria Different-Phenotype (%)” value [7] of the same compound?
Answer: 38%

Question: And the “Population Mitotic Cells (%)” value [7]?
Answer: 66%

Question: What about the “Population Normal (%)” value [7] of the same compound?
Answer: 93%

Question: What about the “Population Pyknosed Nuclei (%)” value [7] of the same compound?
Answer: 9%

Question: What about the “Population Tubulin-Different-Phenotype (%)” value [7] of the same compound?
Answer: 29%

Question: What about the “Total Cell Count” value [7] of the same compound?
Answer: 661

Question: And the “Population Apoptotic (%)” value [8]?
Answer: 52%

Question: What about the “Population Fragmented Nuclei (%)” value [8] of the same compound?
Answer: 8%

Question: What about the “Population Hoechst High Intensity Objects (%)” value [8] of the same compound?
Answer: 24%

Question: What about the “Population Mitochondria Different-Phenotype (%)” value [8] of the same compound?
Answer: 47%

Question: And the “Population Mitotic Cells (%)” value [8]?
Answer: 47%

Question: What about the “Population Normal (%)” value [8] of the same compound?
Answer: 75%

Question: And the “Population Pyknosed Nuclei (%)” value [8]?
Answer: 11%

Question: What about the “Population Tubulin-Different-Phenotype (%)” value [8] of the same compound?
Answer: 20%

Question: And the “Total Cell Count” value [8]?
Answer: 444

Question: What about the “Population Apoptotic (%)” value [9] of the same compound?
Answer: 20%

Question: And the “Population Fragmented Nuclei (%)” value [9]?
Answer: 11%

Question: What about the “Population Healthy Nuclei (%)” value [9] of the same compound?
Answer: 82%

Question: And the “Population Hoechst High Intensity Objects (%)” value [9]?
Answer: 2%

Question: What about the “Population Membrane Permeable-Phenotype (%)” value [9] of the same compound?
Answer: 1%

Question: What about the “Population Mitochondria Different-Phenotype (%)” value [9] of the same compound?
Answer: 15%

Question: And the “Population Mitotic Cells (%)” value [9]?
Answer: 79%

Question: And the “Population Normal (%)” value [9]?
Answer: 97%

Question: What about the “Population Pyknosed Nuclei (%)” value [9] of the same compound?
Answer: 6%

Question: What about the “Population Tubulin-Different-Phenotype (%)” value [9] of the same compound?
Answer: 11%

Question: What about the “Total Cell Count” value [9] of the same compound?
Answer: 820

Question: What about the “Population Apoptotic (%)” value [10] of the same compound?
Answer: 38%

Question: And the “Population Fragmented Nuclei (%)” value [10]?
Answer: 10%

Question: What about the “Population Healthy Nuclei (%)” value [10] of the same compound?
Answer: 80%

Question: And the “Population Hoechst High Intensity Objects (%)” value [10]?
Answer: 4%

Question: And the “Population Membrane Permeable-Phenotype (%)” value [10]?
Answer: 0%

Question: And the “Population Mitochondria Different-Phenotype (%)” value [10]?
Answer: 28%

Question: What about the “Population Mitotic Cells (%)” value [10] of the same compound?
Answer: 61%

Question: And the “Population Normal (%)” value [10]?
Answer: 95%

Question: And the “Population Pyknosed Nuclei (%)” value [10]?
Answer: 8%

Question: And the “Population Tubulin-Different-Phenotype (%)” value [10]?
Answer: 13%

Question: And the “Total Cell Count” value [10]?
Answer: 534

Question: What about the “Population Apoptotic (%)” value [11] of the same compound?
Answer: 22%

Question: And the “Population Fragmented Nuclei (%)” value [11]?
Answer: 14%

Question: What about the “Population Healthy Nuclei (%)” value [11] of the same compound?
Answer: 79%

Question: What about the “Population Hoechst High Intensity Objects (%)” value [11] of the same compound?
Answer: 4%

Question: And the “Population Membrane Permeable-Phenotype (%)” value [11]?
Answer: 0%

Question: And the “Population Mitochondria Different-Phenotype (%)” value [11]?
Answer: 21%

Question: What about the “Population Mitotic Cells (%)” value [11] of the same compound?
Answer: 77%

Question: What about the “Population Normal (%)” value [11] of the same compound?
Answer: 95%

Question: And the “Population Pyknosed Nuclei (%)” value [11]?
Answer: 6%

Question: What about the “Population Tubulin-Different-Phenotype (%)” value [11] of the same compound?
Answer: 16%

Question: And the “Total Cell Count” value [11]?
Answer: 984

Question: And the “Population Apoptotic (%)” value [12]?
Answer: 68%

Question: And the “Population Fragmented Nuclei (%)” value [12]?
Answer: 13%

Question: And the “Population Healthy Nuclei (%)” value [12]?
Answer: 77%

Question: And the “Population Hoechst High Intensity Objects (%)” value [12]?
Answer: 11%

Question: And the “Population Membrane Permeable-Phenotype (%)” value [12]?
Answer: 1%

Question: And the “Population Mitochondria Different-Phenotype (%)” value [12]?
Answer: 30%

Question: What about the “Population Mitotic Cells (%)” value [12] of the same compound?
Answer: 31%

Question: And the “Population Normal (%)” value [12]?
Answer: 88%

Question: And the “Population Pyknosed Nuclei (%)” value [12]?
Answer: 9%

Question: And the “Total Cell Count” value [12]?
Answer: 567

Reference: ChEMBL document CHEMBL5058577, “EUbOPEN Chemogenomics Library 2 (Multiplex)” (2022)
